Assay results: ChEMBL document CHEMBL1142080, “In vitro activities of amphotericin B, caspofungin, itraconazole, posaconazole, and voriconazole against 45 clinical isolates of zygomycetes: comparison of CLSI M38-A, Sensititre YeastOne, and the Etest” (2007)
Converted amounts (≈) assume the structure as drawn.

Legend:
Assay type in all cases: functional
Syncephalastrum [1] = assay: Antifungal activity against Syncephalastrum spp after 48 hrs
Summary of the method: (§1)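 Broth microdilution per CLSI M38-A, with plates incubated at 35°C and read at 24 and 48 h. Final well concentrations were 0.03 to 16 µg/ml for four agents and 0.250 to 256 µg/ml for the echinocandin. The MIC was the lowest concentration giving complete growth inhibition (MIC-0). For the echinocandin, the MEC was also read as the lowest concentration showing abnormal growth. QC strains were A. flavus ATCC 204304 and A. fumigatus ATCC 204305.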

Cunninghamella [2] = assay: Antifungal activity against Cunninghamella spp after 48 hrs; summary of the method: as §1
Absidia [3] = assay: Antifungal activity against Absidia spp after 48 hrs; summary of the method: as §1
Mucor [4] = assay: Antifungal activity against Mucor spp after 48 hrs; summary of the method: as §1
Rhizopus [5] = assay: Antifungal activity against Rhizopus spp after 48 hrs; summary of the method: as §1
Rhizomucor [6] = assay: Antifungal activity against Rhizomucor spp after 48 hrs; summary of the method: as §1
Cunninghamella [7] = assay: Antifungal activity against Cunninghamella spp after 24 hrs; summary of the method: as §1
Absidia [8] = assay: Antifungal activity against Absidia spp after 24 hrs; summary of the method: as §1
Rhizopus [9] = assay: Antifungal activity against Rhizopus spp after 24 hrs; summary of the method: as §1
Syncephalastrum [10] = assay: Antifungal activity against Syncephalastrum spp after 24 hrs; summary of the method: as §1
Mucor [11] = assay: Antifungal activity against Mucor spp after 24 hrs; summary of the method: as §1
Rhizomucor [12] = assay: Antifungal activity against Rhizomucor spp after 24 hrs; summary of the method: as §1

SMILES | MIC50 (Syncephalastrum [1]) [µg/mL] | MIC90 (Syncephalastrum [1]) [µg/mL] | MIC50 (Cunninghamella [2]) [µg/mL] | MIC90 (Cunninghamella [2]) [µg/mL] | MIC50 (Absidia [3]) [µg/mL] | MIC90 (Absidia [3]) [µg/mL] | MIC50 (Mucor [4]) [µg/mL] | MIC90 (Mucor [4]) [µg/mL] | MIC50 (Rhizopus [5]) [µg/mL] | MIC90 (Rhizopus [5]) [µg/mL] | MIC50 (Rhizomucor [6]) [µg/mL] | MIC90 (Rhizomucor [6]) [µg/mL] | MIC50 (Cunninghamella [7]) [µg/mL] | MIC90 (Cunninghamella [7]) [µg/mL] | MIC50 (Absidia [8]) [µg/mL] | MIC90 (Absidia [8]) [µg/mL] | MIC50 (Rhizopus [9]) [µg/mL] | MIC90 (Rhizopus [9]) [µg/mL] | MIC50 (Syncephalastrum [10]) [µg/mL] | MIC90 (Syncephalastrum [10]) [µg/mL] | other results
C[C@@H]1[C@H](O)[C@@H](C)/C=C/C=C/C=C/C=C/C=C/C=C/C=C/[C@H](O[C@@H]2O[C@H](C)[C@@H](O)[C@H](N)[C@@H]2O)C[C@@H]2O[C@](O)(C[C@@H](O)C[C@@H](O)[C@H](O)CC[C@@H](O)C[C@@H](O)CC(=O)O[C@H]1C)C[C@H](O)[C@H]2C(=O)O [AMPHOTERICIN B] | 0.125 (≈ 0.135 µM) | 2 (≈ 2.16 µM) | 2 (≈ 2.16 µM) | > 16 | 0.5 (≈ 0.541 µM) | 4 (≈ 4.33 µM) | 1 (≈ 1.08 µM) | 2 (≈ 2.16 µM) | 1 (≈ 1.08 µM) | 2 (≈ 2.16 µM) | 1 (≈ 1.08 µM) | 1 (≈ 1.08 µM) | 2 (≈ 2.16 µM) | 4 (≈ 4.33 µM) | 1 (≈ 1.08 µM) | 4 (≈ 4.33 µM) | 1 (≈ 1.08 µM) | 2 (≈ 2.16 µM) | 0.125 (≈ 0.135 µM) | 1 (≈ 1.08 µM) | MIC50 (Mucor [11]): 1 µg/mL (≈ 1.08 µM); MIC90 (Mucor [11]): 1 µg/mL (≈ 1.08 µM); MIC50 (Rhizomucor [12]): 1 µg/mL (≈ 1.08 µM); MIC90 (Rhizomucor [12]): 1 µg/mL (≈ 1.08 µM)
CC[C@H](C)C[C@H](C)CCCCCCCCC(=O)N[C@H]1C[C@@H](O)[C@@H](NCCN)NC(=O)[C@@H]2[C@@H](O)CCN2C(=O)[C@H]([C@H](O)CCN)NC(=O)[C@H]([C@H](O)[C@@H](O)c2ccc(O)cc2)NC(=O)[C@@H]2C[C@@H](O)CN2C(=O)[C@H]([C@@H](C)O)NC1=O [CASPOFUNGIN] | 256 (≈ 234 µM) | > 256 | 256 (≈ 234 µM) | > 256 | > 256 | > 256 | > 256 | > 256 | > 256 | > 256 | > 256 | > 256 | 256 (≈ 234 µM) | > 256 | 256 (≈ 234 µM) | > 256 | > 256 | > 256 | 256 (≈ 234 µM) | > 256 | minimal effective concentration (Syncephalastrum [1]; read-out: MEC): > 256 µg/mL; minimal effective concentration (Cunninghamella [2]; read-out: MEC): 128 µg/mL; minimal effective concentration (Absidia [3]; read-out: MEC): 256 µg/mL; minimal effective concentration (Rhizopus [5]; read-out: MEC): 256 µg/mL; minimal effective concentration (Rhizomucor [6]; read-out: MEC): 64 µg/mL; minimal effective concentration (Cunninghamella [7]; read-out: MEC): 128 µg/mL; minimal effective concentration (Absidia [8]; read-out: MEC): 64 µg/mL; minimal effective concentration (Rhizopus [9]; read-out: MEC): 128 µg/mL; minimal effective concentration (Syncephalastrum [10]; read-out: MEC): 8 µg/mL; MIC50 (Mucor [11]): 256 µg/mL (≈ 234 µM); MIC90 (Mucor [11]): > 256 µg/mL; minimal effective concentration (Mucor [11]; read-out: MEC): 128 µg/mL; MIC50 (Rhizomucor [12]): 256 µg/mL (≈ 234 µM); MIC90 (Rhizomucor [12]): 256 µg/mL (≈ 234 µM); minimal effective concentration (Rhizomucor [12]; read-out: MEC): 32 µg/mL
CCC(C)n1ncn(-c2ccc(N3CCN(c4ccc(OCC5COC(Cn6cncn6)(c6ccc(Cl)cc6Cl)O5)cc4)CC3)cc2)c1=O (stereo unspecified) [ITRACONAZOLE] | 1 (≈ 1.42 µM) | 8 (≈ 11.3 µM) | 1 (≈ 1.42 µM) | 4 (≈ 5.67 µM) | 1 (≈ 1.42 µM) | > 16 | 4 (≈ 5.67 µM) | > 16 | 4 (≈ 5.67 µM) | > 16 | > 16 | > 16 | 1 (≈ 1.42 µM) | 4 (≈ 5.67 µM) | 1 (≈ 1.42 µM) | > 16 | 1 (≈ 1.42 µM) | > 16 | 1 (≈ 1.42 µM) | 1 (≈ 1.42 µM) | MIC50 (Mucor [11]): 1 µg/mL (≈ 1.42 µM); MIC90 (Mucor [11]): > 16 µg/mL; MIC50 (Rhizomucor [12]): 2 µg/mL (≈ 2.83 µM); MIC90 (Rhizomucor [12]): 2 µg/mL (≈ 2.83 µM)
CC[C@@H]([C@H](C)O)n1ncn(-c2ccc(N3CCN(c4ccc(OC[C@@H]5CO[C@@](Cn6cncn6)(c6ccc(F)cc6F)C5)cc4)CC3)cc2)c1=O [POSACONAZOLE] | 0.5 (≈ 0.713 µM) | 0.5 (≈ 0.713 µM) | 0.5 (≈ 0.713 µM) | 0.5 (≈ 0.713 µM) | 0.5 (≈ 0.713 µM) | > 16 | 0.5 (≈ 0.713 µM) | 2 (≈ 2.85 µM) | 0.5 (≈ 0.713 µM) | 1 (≈ 1.43 µM) | 2 (≈ 2.85 µM) | 2 (≈ 2.85 µM) | 0.5 (≈ 0.713 µM) | 0.5 (≈ 0.713 µM) | 0.5 (≈ 0.713 µM) | 1 (≈ 1.43 µM) | 0.5 (≈ 0.713 µM) | 0.5 (≈ 0.713 µM) | 0.25 (≈ 0.357 µM) | 0.5 (≈ 0.713 µM) | MIC50 (Mucor [11]): 0.5 µg/mL (≈ 0.713 µM); MIC90 (Mucor [11]): 2 µg/mL (≈ 2.85 µM); MIC50 (Rhizomucor [12]): 0.5 µg/mL (≈ 0.713 µM); MIC90 (Rhizomucor [12]): 0.5 µg/mL (≈ 0.713 µM)
C[C@@H](c1ncncc1F)[C@](O)(Cn1cncn1)c1ccc(F)cc1F [VORICONAZOLE] | > 16 | > 16 | > 16 | > 16 | > 16 | > 16 | > 16 | > 16 | 16 (≈ 45.8 µM) | > 16 | > 16 | > 16 | > 16 | > 16 | > 16 | > 16 | 16 (≈ 45.8 µM) | 16 (≈ 45.8 µM) | 4 (≈ 11.5 µM) | > 16 | MIC50 (Mucor [11]): > 16 µg/mL; MIC90 (Mucor [11]): > 16 µg/mL; MIC50 (Rhizomucor [12]): 16 µg/mL (≈ 45.8 µM); MIC90 (Rhizomucor [12]): 16 µg/mL (≈ 45.8 µM)
